Data reported in ChEMBL document CHEMBL2169836 (J Med Chem, 2012).
Calls of active or inactive are those of the source. The rule behind the calls is not given here.

Assays:
Rattus norvegicus = assay: Clearance in jugular and femoral vein precannulated Sprague-Dawley rat at 1 mg/kg, iv by LC/MS/MS analysis relative to hepatic blood flow; assay type: ADME, organism-based, Liver; set-up: dose 1 mg/kg, route intravenous; details: in vivo
[1] = Mean resident time in jugular and femoral vein precannulated Sprague-Dawley rat at 1 mg/kg, iv by LC/MS/MS analysis; assay type: ADME, organism-based; set-up: dose 1 mg/kg, route intravenous; details: in vivo
[2] = Volume of distribution at steady state in jugular and femoral vein precannulated Sprague-Dawley rat at 1 mg/kg, iv by LC/MS/MS analysis; assay type: ADME, organism-based; set-up: dose 1 mg/kg, route intravenous; details: in vivo, read-out: Vdss
[3] = target: T1, Sodium/hydrogen exchanger 1 (Homo sapiens, UniProt P19634); assay: Inhibition of NHE1 in human HT-29 cells assessed as intracellular pH change after 30 mins; assay type: cell-based
[4] = Oral bioavailability in jugular and femoral vein precannulated Sprague-Dawley rat plasma at 5 mg/kg by LC/MS/MS analysis; assay type: ADME, organism-based
[5] = Metabolic stability in human liver microsomes at 1 uM up to 60 mins by LC/MS/MS analysis relative to hepatic blood flow; assay type: ADME, Microsome; details: read-out: Stability
Cytochrome P450 2C19 = Cytochrome P450 2C19 (Homo sapiens, UniProt P33261); assay: Inhibition of CYP2C19 in human liver microsomes using 7-ethoxy-3-cyanocoumarin as substrate after 45 mins by LC/MS/MS analysis; assay type: ADME, Microsome
[6] = Metabolic stability in rat liver microsomes at 1 uM up to 60 mins by LC/MS/MS analysis relative to hepatic blood flow; assay type: ADME, Microsome; details: read-out: Stability
[7] = target: Voltage-gated inwardly rectifying potassium channel KCNH2 (Homo sapiens, UniProt Q12809); assay: Inhibition of human ERG expressed in HEK 293 cells by PatchXpress assay; assay type: cell-based, HEK293
Cytochrome P450 3A4 = Cytochrome P450 3A4 (Homo sapiens, UniProt P08684); assay: Inhibition of CYP3A4 in human liver microsomes using 7-benzyloxy-4-(trifluoromethyl)-coumarin as substrate after 30 mins by LC/MS/MS analysis; assay type: ADME, Microsome
[8] = Permeability of the compound by PAMPA; assay type: ADME; details: read-out: permeability
Method in brief: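 Donor buffers were set to pH 5.0, 6.2 and 7.4 with NaOH, and ASB7.4 buffer was used as acceptor. Filters (0.45 pore, 125 μm thick) were lipid-coated. A 10 mM DMSO stock was diluted to 41.7 μM in donor buffer. The sandwich was incubated 4 h without stirring. Reference, donor and acceptor concentrations were read in duplicate by UV plate reader, and ratings were assigned from permeation velocity.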

Cytochrome P450 2D6 = Cytochrome P450 2D6 (Homo sapiens, UniProt P10635); assay: Inhibition of CYP2D6 in human liver microsomes using 3-[2-(N,N-diethyl-N-methylamino)ethyl]-7- methoxy-4-methylcoumarin as substrate after 45 mins by LC/MS/MS analysis; assay type: ADME, Microsome
Cytochrome P450 2C9 = Cytochrome P450 2C9 (Homo sapiens, UniProt P11712); assay: Inhibition of CYP2C9 in human liver microsomes using 7-methoxy-4-(trifluoromethyl)-coumarin as substrate after 45 mins by LC/MS/MS analysis; assay type: ADME, Microsome
[9] = target: T1, Sodium/hydrogen exchanger 1; assay: Inhibition of NHE1 in human HT-29 cells assessed as intracellular pH change after 30 mins in presence of plasma protein; assay type: cell-based
[10] = Oral bioavailability in overnight fasted Beagle dog at 5 mg/kg; assay type: ADME, organism-based, Canis lupus familiaris; details: in vivo
Canis familiaris = assay: Clearance in overnight fasted Beagle dog at 1 mg/kg, iv relative to hepatic blood flow; assay type: ADME, organism-based, Canis lupus familiaris, Liver; set-up: dose 1 mg/kg, route intravenous; details: in vivo
[11] = Mean resident time in overnight fasted Beagle dog at 1 mg/kg, iv; assay type: ADME, organism-based, Canis lupus familiaris; set-up: dose 1 mg/kg, route intravenous; details: in vivo
[12] = Volume of distribution at steady state in overnight fasted Beagle dog at 1 mg/kg, iv; assay type: ADME, organism-based, Canis lupus familiaris; set-up: dose 1 mg/kg, route intravenous; details: in vivo, read-out: Vdss
[13] = target: T2, Sodium/hydrogen exchanger 3 (Homo sapiens) (UniProt P48764); assay: Inhibition of NHE3 transfected in Chinese hamster PS120 assessed as intracellular pH change up to 16 uM; assay type: cell-based
T2 sequence (whole entry): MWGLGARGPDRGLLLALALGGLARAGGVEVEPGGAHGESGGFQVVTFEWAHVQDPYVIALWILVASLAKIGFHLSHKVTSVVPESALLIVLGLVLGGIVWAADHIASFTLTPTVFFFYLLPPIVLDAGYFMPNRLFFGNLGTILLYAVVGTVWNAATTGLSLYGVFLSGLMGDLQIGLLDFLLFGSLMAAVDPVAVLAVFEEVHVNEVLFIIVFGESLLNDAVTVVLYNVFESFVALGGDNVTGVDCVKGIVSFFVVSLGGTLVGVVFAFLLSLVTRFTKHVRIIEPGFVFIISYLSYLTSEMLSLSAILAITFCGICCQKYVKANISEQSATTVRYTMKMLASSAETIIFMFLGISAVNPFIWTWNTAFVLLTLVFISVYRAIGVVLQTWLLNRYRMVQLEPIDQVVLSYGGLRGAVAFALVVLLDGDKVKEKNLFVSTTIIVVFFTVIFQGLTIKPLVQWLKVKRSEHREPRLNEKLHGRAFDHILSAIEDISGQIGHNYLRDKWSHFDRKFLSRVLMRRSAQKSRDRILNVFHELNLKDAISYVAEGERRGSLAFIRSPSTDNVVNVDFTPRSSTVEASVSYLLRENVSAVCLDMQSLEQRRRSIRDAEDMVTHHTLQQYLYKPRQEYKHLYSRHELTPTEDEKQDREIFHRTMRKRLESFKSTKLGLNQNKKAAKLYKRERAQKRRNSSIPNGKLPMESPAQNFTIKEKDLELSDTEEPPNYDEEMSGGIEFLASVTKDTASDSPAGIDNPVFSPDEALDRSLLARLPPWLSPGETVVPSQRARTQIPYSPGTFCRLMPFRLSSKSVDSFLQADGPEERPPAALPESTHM

T1 sequence (P19634 whole entry): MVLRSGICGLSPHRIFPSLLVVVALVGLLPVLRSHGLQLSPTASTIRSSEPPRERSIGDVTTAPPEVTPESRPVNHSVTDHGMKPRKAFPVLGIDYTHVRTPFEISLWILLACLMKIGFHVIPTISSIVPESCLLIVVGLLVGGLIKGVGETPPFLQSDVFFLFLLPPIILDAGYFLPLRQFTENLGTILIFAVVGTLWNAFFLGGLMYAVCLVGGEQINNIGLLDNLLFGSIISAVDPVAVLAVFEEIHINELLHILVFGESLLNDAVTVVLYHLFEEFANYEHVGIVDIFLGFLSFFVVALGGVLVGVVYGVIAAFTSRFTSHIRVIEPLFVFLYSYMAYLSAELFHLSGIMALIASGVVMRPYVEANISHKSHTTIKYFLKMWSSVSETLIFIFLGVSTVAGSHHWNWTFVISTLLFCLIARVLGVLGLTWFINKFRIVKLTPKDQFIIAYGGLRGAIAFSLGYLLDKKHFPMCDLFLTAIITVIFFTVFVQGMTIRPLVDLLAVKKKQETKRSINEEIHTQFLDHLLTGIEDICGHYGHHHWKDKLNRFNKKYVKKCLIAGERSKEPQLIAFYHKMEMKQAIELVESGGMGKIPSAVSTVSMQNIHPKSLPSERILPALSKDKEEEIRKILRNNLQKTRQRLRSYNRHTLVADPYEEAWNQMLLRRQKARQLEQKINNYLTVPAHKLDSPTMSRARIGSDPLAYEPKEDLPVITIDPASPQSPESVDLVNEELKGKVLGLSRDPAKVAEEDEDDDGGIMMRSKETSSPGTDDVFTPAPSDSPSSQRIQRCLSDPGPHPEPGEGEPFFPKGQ
Chain of Cytochrome P450 2C9 (P11712 whole entry): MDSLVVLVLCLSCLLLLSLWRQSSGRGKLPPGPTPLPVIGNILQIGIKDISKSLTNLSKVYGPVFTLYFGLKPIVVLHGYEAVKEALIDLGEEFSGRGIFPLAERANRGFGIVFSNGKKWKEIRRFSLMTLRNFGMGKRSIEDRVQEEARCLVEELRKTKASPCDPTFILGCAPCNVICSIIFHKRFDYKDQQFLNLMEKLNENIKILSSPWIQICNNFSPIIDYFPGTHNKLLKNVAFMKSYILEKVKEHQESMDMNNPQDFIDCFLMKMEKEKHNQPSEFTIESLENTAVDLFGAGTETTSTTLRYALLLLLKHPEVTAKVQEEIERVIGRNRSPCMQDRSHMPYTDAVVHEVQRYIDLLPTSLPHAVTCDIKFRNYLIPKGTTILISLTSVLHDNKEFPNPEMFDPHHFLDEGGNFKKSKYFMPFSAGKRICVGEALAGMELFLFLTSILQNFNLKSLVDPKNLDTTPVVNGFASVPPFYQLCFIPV
Chain of Cytochrome P450 2C19 (P33261 whole entry): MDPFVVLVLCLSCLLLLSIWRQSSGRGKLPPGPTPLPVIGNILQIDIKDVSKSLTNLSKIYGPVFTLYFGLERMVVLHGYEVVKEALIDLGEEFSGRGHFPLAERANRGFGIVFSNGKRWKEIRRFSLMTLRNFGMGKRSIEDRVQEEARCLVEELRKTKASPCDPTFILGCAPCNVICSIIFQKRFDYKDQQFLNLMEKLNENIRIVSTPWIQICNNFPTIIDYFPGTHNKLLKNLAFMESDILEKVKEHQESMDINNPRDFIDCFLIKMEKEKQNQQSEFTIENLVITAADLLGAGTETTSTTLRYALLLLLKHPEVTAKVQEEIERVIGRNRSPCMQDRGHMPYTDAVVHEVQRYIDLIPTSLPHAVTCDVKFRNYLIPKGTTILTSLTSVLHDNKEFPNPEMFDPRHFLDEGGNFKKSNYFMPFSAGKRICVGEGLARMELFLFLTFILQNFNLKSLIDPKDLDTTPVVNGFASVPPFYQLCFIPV
Chain of Cytochrome P450 3A4 (P08684 whole entry): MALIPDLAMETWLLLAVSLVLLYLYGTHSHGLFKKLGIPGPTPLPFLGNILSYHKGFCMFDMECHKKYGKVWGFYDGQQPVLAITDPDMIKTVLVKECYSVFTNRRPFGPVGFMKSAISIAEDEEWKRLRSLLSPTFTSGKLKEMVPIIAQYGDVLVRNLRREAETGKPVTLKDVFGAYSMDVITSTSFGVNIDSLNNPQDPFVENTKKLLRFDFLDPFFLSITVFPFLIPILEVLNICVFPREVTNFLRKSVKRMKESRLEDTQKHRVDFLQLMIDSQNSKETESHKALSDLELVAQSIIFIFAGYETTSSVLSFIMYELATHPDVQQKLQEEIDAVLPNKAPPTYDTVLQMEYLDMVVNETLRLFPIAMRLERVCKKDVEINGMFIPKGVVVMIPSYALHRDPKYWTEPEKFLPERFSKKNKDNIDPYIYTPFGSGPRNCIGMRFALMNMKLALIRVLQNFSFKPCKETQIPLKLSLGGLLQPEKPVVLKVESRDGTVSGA
Chain of Cytochrome P450 2D6 (P10635 whole entry): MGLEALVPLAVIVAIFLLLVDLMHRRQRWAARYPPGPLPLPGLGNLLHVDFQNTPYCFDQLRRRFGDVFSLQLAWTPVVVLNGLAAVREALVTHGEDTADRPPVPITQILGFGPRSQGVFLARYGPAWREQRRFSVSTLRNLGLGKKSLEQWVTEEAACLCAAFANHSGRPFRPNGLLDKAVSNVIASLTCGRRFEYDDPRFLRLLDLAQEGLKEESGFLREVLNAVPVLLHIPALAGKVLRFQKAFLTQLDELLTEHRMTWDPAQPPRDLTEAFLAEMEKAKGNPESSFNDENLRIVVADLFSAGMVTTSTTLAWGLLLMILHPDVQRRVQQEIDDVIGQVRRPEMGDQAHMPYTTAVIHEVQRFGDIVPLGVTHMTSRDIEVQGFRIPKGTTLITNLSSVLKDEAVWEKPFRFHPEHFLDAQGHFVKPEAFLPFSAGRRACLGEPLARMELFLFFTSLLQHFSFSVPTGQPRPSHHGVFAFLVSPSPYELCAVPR
Chain of Voltage-gated inwardly rectifying potassium channel KCNH2 (Q12809 whole entry): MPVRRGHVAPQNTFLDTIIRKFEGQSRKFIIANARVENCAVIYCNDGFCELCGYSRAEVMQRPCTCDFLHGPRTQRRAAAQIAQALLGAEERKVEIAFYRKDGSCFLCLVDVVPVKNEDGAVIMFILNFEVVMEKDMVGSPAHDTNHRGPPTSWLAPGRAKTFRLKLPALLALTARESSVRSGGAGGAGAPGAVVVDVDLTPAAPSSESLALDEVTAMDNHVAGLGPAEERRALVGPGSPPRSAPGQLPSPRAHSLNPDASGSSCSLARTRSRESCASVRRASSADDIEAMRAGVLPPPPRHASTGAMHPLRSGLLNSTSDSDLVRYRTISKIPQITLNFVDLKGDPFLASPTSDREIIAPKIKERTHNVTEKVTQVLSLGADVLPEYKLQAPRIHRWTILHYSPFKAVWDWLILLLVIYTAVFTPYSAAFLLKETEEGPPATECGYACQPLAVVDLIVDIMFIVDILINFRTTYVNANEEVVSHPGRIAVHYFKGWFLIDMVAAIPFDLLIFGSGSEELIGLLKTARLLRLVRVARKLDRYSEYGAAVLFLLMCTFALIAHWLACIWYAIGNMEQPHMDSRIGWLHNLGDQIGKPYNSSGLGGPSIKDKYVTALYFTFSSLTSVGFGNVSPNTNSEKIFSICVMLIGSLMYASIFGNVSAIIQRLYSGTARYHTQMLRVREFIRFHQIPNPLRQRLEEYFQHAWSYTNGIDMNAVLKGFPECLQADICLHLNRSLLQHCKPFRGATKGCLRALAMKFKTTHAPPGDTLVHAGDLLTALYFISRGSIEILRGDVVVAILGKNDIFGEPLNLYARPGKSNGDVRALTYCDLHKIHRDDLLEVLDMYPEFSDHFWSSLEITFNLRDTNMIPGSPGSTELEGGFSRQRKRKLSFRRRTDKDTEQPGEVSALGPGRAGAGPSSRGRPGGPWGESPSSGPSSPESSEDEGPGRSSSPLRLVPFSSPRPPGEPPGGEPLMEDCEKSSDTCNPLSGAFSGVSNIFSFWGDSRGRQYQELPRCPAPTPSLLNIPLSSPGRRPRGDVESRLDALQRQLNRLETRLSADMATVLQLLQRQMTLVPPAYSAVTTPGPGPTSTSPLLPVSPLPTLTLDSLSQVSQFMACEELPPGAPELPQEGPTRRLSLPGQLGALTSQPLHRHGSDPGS

## CC(=O)N1CCC(c2cc(C)c(C(=O)NC(=N)N)cc2S(C)(=O)=O)CC1
Rattus norvegicus
  CL: 47%
[1]
  MRT: 0.36 h
[2]
  Vd: 1 L/kg
[3]
  IC50: 15 nM
[4]
  bioavailability: 4%

## COCC(=O)N1CCC(c2ccc(C(=O)NC(=N)N)cc2C(F)(F)F)CC1
Rattus norvegicus
  CL: 21%
[5]
  hepatic extraction ratio at 1 h, 1 µM: 0.06
Cytochrome P450 2C19
  IC50: 8 µM
[6]
  hepatic extraction ratio at 1 h, 1 µM: 0.36
[7]
  IC50: > 30 µM
Cytochrome P450 3A4
  IC50: > 30 µM
[1]
  MRT: 1.4 h
[2]
  Vd: 1.3 L/kg
[8]
  Papp: ≥ 2 ×10⁻⁶ cm/s
[3]
  IC50: 10 nM
Cytochrome P450 2D6
  IC50: > 30 µM
Cytochrome P450 2C9
  IC50: 25 µM

## CS(=O)(=O)c1ccc(C(=O)N2CCC(c3ccc(C(=O)NC(=N)N)cc3C(F)(F)F)CC2)cc1
Rattus norvegicus
  CL: 66%
Cytochrome P450 2C19
  IC50: > 30 µM
[8]
  Papp: < 2 ×10⁻⁶ cm/s
[3]
  IC50: 15 nM
Cytochrome P450 2D6
  IC50: > 30 µM
Cytochrome P450 2C9
  IC50: > 30 µM
[4]
  bioavailability: 15%

## N=C(N)NC(=O)c1ccc(N2CCC(NC(=O)c3ccc[nH]3)C2)c(C(F)(F)F)c1 (racemic)
[9]
  inhibition: Active
[3]
  IC50: 36 nM

## N#Cc1cccc(C(=O)N2CCC(c3ccc(C(=O)NC(=N)N)cc3C(F)(F)F)CC2)c1
Rattus norvegicus
  CL: 16%
[5]
  hepatic extraction ratio at 1 h, 1 µM: < 0.11
Cytochrome P450 2C19
  IC50: 7 µM
[6]
  hepatic extraction ratio at 1 h, 1 µM: < 0.056
[10]
  bioavailability: 36%
Canis familiaris
  CL: 18%
[7]
  IC50: > 30 µM
Cytochrome P450 3A4
  IC50: 22 µM
[1]
  MRT: 3.3 h
[11]
  MRT: 17 h
[2]
  Vd: 4.9 L/kg
[8]
  Papp: ≥ 2 ×10⁻⁶ cm/s
[3]
  IC50: 35 nM
Cytochrome P450 2D6
  IC50: > 30 µM
Cytochrome P450 2C9
  IC50: 19 µM
[4]
  bioavailability: 72%

## N=C(N)NC(=O)c1ccc(N2CCCC(NC(=O)c3ccc[nH]3)C2)c(C(F)(F)F)c1 (racemic)
[9]
  inhibition: Active
[3]
  IC50: 172 nM

## CC(C)(C)C(=O)N1CCC(c2ccc(C(=O)NC(=N)N)cc2C(F)(F)F)CC1
Rattus norvegicus
  CL: 29%
[1]
  MRT: 1.5 h
[2]
  Vd: 1.8 L/kg
[8]
  Papp: ≥ 2 ×10⁻⁶ cm/s
[3]
  IC50: 72 nM
Cytochrome P450 2D6
  IC50: > 30 µM
Cytochrome P450 2C9
  IC50: 17 µM

## Cn1ccnc1C(=O)N1CCC(c2ccc(C(=O)NC(=N)N)cc2C(F)(F)F)CC1
Rattus norvegicus
  CL: 31%
[5]
  hepatic extraction ratio at 1 h, 1 µM: 0.47
Cytochrome P450 2C19
  IC50: 16 µM
[6]
  hepatic extraction ratio at 1 h, 1 µM: 0.12
[7]
  IC50: > 30 µM
Cytochrome P450 3A4
  IC50: 26 µM
[1]
  MRT: 1 h
[2]
  Vd: 1.4 L/kg
[8]
  Papp: ≥ 2 ×10⁻⁶ cm/s
[3]
  IC50: 14 nM
Cytochrome P450 2D6
  IC50: > 30 µM
Cytochrome P450 2C9
  IC50: 18 µM

## N#Cc1ccc(C(=O)N2CCC(c3ccc(C(=O)NC(=N)N)cc3C(F)(F)F)CC2)cc1
Rattus norvegicus
  CL: 19%
[5]
  hepatic extraction ratio at 1 h, 1 µM: < 0.11
Cytochrome P450 2C19
  IC50: 15 µM
[6]
  hepatic extraction ratio at 1 h, 1 µM: 0.2
[7]
  IC50: 4 µM
Cytochrome P450 3A4
  IC50: 11 µM
[1]
  MRT: 8.5 h
[2]
  Vd: 6.5 L/kg
[8]
  Papp: ≥ 2 ×10⁻⁶ cm/s
Cytochrome P450 2D6
  IC50: > 30 µM
Cytochrome P450 2C9
  IC50: 13 µM

## CC(=O)N1CCC(c2cc(C)c(C(=O)NC(=N)N)cc2C(F)(F)F)CC1
[7]
  IC50: 7 µM
[3]
  IC50: 5 nM

## CC(C)c1ccc(C(=O)NC(=N)N)cc1S(C)(=O)=O [CARIPORIDE]
Rattus norvegicus
  CL: 82%
[1]
  MRT: 0.4 h
[2]
  Vd: 1.3 L/kg
[4]
  bioavailability: 37%

## N=C(N)NC(=O)c1ccc(N2CCN(C(=O)c3ccc[nH]3)CC2)c(C(F)(F)F)c1 [SABIPORIDE]
Rattus norvegicus
  CL: 24%
Cytochrome P450 2C19
  IC50: 9 µM
Cytochrome P450 3A4
  IC50: 7 µM
[1]
  MRT: 1.3 h
[2]
  Vd: 1.3 L/kg
[3]
  IC50: 28 nM
[4]
  bioavailability: 42%

## N=C(N)NC(=O)c1ccc(N2CCC(NC(=O)c3ccc[nH]3)CC2)c(C(F)(F)F)c1
[9]
  inhibition: Active
[3]
  IC50: 41 nM

## CCC(=O)N1CCC(c2ccc(C(=O)NC(=N)N)cc2C(F)(F)F)CC1
Rattus norvegicus
  CL: 4.4%
[12]
  Vd: 2 L/kg
[10]
  bioavailability: 49%
Canis familiaris
  CL: 8.1%
[1]
  MRT: 5.3 h
[11]
  MRT: 14 h
[13]
  inhibition: inactive
[2]
  Vd: 1 L/kg
[8]
  Papp: ≥ 2 ×10⁻⁶ cm/s
[3]
  IC50: 11 nM
[4]
  bioavailability: 49%

## N=C(N)NC(=O)c1cnn(-c2cccc3ncccc23)c1C1CC1 [ZONIPORIDE]
Rattus norvegicus
  CL: 105%
[1]
  MRT: 0.6 h
[2]
  Vd: 2.8 L/kg
[4]
  bioavailability: 5%

## Cc1cc(-n2cccc2)c(S(C)(=O)=O)cc1C(=O)NC(=N)N [ENIPORIDE]
Rattus norvegicus
  CL: 28%
[1]
  MRT: 0.4 h
[2]
  Vd: 0.5 L/kg
[4]
  bioavailability: 65%
